Results as given in ChEMBL document CHEMBL5356984 (RSC Med Chem, 2023).
Activity calls are given as the source filed them. No cut-off for these calls is given here.

Assays:
[1] = system: MDA-MB-231; assay: Antiproliferative activity against human MDA-MB-231 cells assessed as inhibition of cell viability measured after 48 hrs by MTT assay; assay type: functional, cell-based; conditions: MDA-MB-231, 48 h
Outline: (§1)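 MTT cell viability read-out; IC50 obtained by non-linear regression of concentration–response data; values are mean ± SD of three independent experiments.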

[2] = system: MCF7; assay: Induction of cell cycle arrest in human MCF7 cells assessed as accumulation of cells at G1 phase at 5 to 10 uM incubated for 36 hrs by PI staining based flow cytometry; assay type: functional; conditions: dose 5-10 µM
Outline: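 Following 36 h treatment (0, 5, 10 μM), trypsinized cells fixed overnight in 70% ethanol, treated with RNase (0.2 mg/mL) and PI (0.1 mg/mL) for 20 min, then analysed by flow cytometry for cell-cycle distribution; n = 3 versus control.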

[3] = system: MCF7; assay: Effect on HSP70 level in human MCF7 cells at 10 uM incubated for 36 hrs by DAPI staining based immunofluorescence analysis; assay type: functional, cell-based
Outline: (§2)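 Cells treated 36 h with DMSO vehicle control, then fixed with 4% paraformaldehyde 15 min, permeabilized with 0.2% Triton X-100 5 min, blocked with 3% BSA 15 min; primary antibody then fluorescent secondary antibody, each 1 h at room temperature; HSP70 green, HSF-1 red, nuclei DAPI; imaged by fluorescence microscopy.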

[4] = system: MCF7; assay: Effect on HSF-1 level in human MCF7 cells assessed as nuclear accumulation at 10 uM incubated for 36 hrs by DAPI staining based immunofluorescence analysis; assay type: functional, cell-based; outline: as §2
[5] = system: SK-BR-3; assay: Induction of apoptosis in human SK-BR-3 cells assessed as viable cells at 20 uM incubated for 36 hrs by Annexin V/PI staining based flow cytometry (reference value: 90.4 %); assay type: functional; conditions: read-out: Activity
[6] = system: MCF7; assay: Induction of apoptosis in human MCF7 cells assessed as early apoptotic cells at 20 uM incubated for 36 hrs by Annexin V/PI staining based flow cytometry (reference value: 1.13 %); assay type: functional
[7] = system: SK-BR-3; assay: Induction of apoptosis in human SK-BR-3 cells assessed as viable cells at 10 uM incubated for 36 hrs by Annexin V/PI staining based flow cytometry (reference value: 90.4 %); assay type: functional; conditions: read-out: Activity
[8] = system: SK-BR-3; assay: Induction of apoptosis in human SK-BR-3 cells assessed as late apoptotic cells at 10 uM incubated for 36 hrs by Annexin V/PI staining based flow cytometry (reference value: 4.95 %); assay type: functional
[9] = Thermal stability of compound in boiling toluene at 120 degreeC at 1 mg/ml measured for approximately 12 hrs by HPLC analysis; assay type: physicochemical
Outline: (§3)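 Compound at 1 mg mL−1 was heated in distilled boiling toluene at 120 °C for 0–24 h. Remaining percentage was measured by HPLC on a C18 column (5 µm, 4.6 × 250 mm) with MeOH/H2O gradients: 70→100% or 45→100% MeOH over 2–15 min, held at 100% to 20 min, then re-equilibrated.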

[10] = system: SK-BR-3; assay: Antiproliferative activity against human SK-BR-3 cells assessed as inhibition of cell viability measured after 48 hrs by MTT assay; assay type: functional, cell-based; conditions: SK-BR-3, 48 h; outline: as §1
[11] = Thermal stability of compound in boiling toluene at 120 degreeC at 1 mg/ml measured for 12 to 24 hrs by HPLC analysis; assay type: physicochemical; conditions: time 12-24 hrs; outline: as §3
[12] = system: MCF7; assay: Induction of apoptosis in human MCF7 cells assessed as viable cells at 10 uM incubated for 36 hrs by Annexin V/PI staining based flow cytometry (reference value: 90.5 %); assay type: functional; conditions: read-out: Activity
[13] = system: HCC1806; assay: Antiproliferative activity against human HCC1806 cells assessed as inhibition of cell viability measured after 48 hrs by MTT assay; assay type: functional, cell-based; conditions: HCC1806, 48 h; outline: as §1
[14] = system: MCF7; assay: Induction of apoptosis in human MCF7 cells assessed as necrotic cells at 5 uM incubated for 36 hrs by Annexin V/PI staining based flow cytometry (reference value: 2.30 %); assay type: functional
[15] = molecular target: T1, Heat shock protein HSP90 (Homo sapiens, UniProt P07900+P08238); assay: Inhibition of HSP90 in human MCF7 cells assessed as decrease in phosphorylated AKT level at 5 to 20 uM incubated for 48 hrs by Western blot analysis; assay type: cell-based; conditions: dose 5-20 µM
Outline: (§4)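 MCF-7 or SKBr3 cells were exposed for 48 h, then trypsinised, PBS-washed and lysed in RIPA buffer with phosphatase and protease inhibitors. Cleared lysate (14 000 rpm, 4 °C, 15 min) was BCA-quantified, and 20 µg protein was run on SDS-PAGE and blotted. Blots were blocked in 5% milk, incubated with primary antibodies (1:1000) overnight at 4 °C, then HRP secondary, and developed by ECL. GAPDH (1:10000) was the loading control.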

[16] = system: SK-BR-3; assay: Induction of apoptosis in human SK-BR-3 cells assessed as early apoptotic cells at 20 uM incubated for 36 hrs by Annexin V/PI staining based flow cytometry (reference value: 2.73 %); assay type: functional
[17] = molecular target: T1, Heat shock protein HSP90; assay: Inhibition of HSP90 in human SK-BR-3 cells assessed as decrease in AKT level at 5 to 20 uM incubated for 48 hrs by Western blot analysis; assay type: cell-based; conditions: dose 5-20 µM; outline: as §4
[18] = system: SK-BR-3; assay: Induction of apoptosis in human SK-BR-3 cells assessed as increase in cleaved pro-caspase-8 level at 10 to 20 uM incubated for 48 hrs by Western blot analysis; assay type: functional, cell-based; conditions: dose 10-20 µM
Outline: (§5)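 Cells exposed 48 h (DMSO vehicle control); trypsinized, lysed in RIPA with phosphatase/protease inhibitors; 20 μg protein on SDS-PAGE, blotted, blocked 5% milk 1 h; primary antibodies 1:1000 overnight at 4 °C, GAPDH 1:10000 as loading control; HRP secondary 1:1000–1:5000; ECL detection.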

[19] = system: SK-BR-3; assay: Induction of apoptosis in human SK-BR-3 cells assessed as increase in cleaved pro-caspase-3 level at 10 to 20 uM incubated for 48 hrs by Western blot analysis; assay type: functional, cell-based; conditions: dose 10-20 µM; outline: as §5
[20] = system: BT-474; assay: Antiproliferative activity against human BT-474 cells assessed as inhibition of cell viability measured after 48 hrs by MTT assay; assay type: functional, cell-based; conditions: BT-474, 48 h; outline: as §1
[21] = Selectivity index, ratio of IC50 for HEK293T cells to IC50 for human MCF7 cells; assay type: toxicity; conditions: HEK293T cells versus MCF7 cells, read-out: Ratio IC50
Outline: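 Viability of 293T and MCF-7 cells was measured by MTT assay, and IC50 was fitted by non-linear regression. The selectivity index is the 293T IC50 divided by the MCF-7 IC50.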

[22] = molecular target: T1, Heat shock protein HSP90; assay: Inhibition of HSP90 in human MCF7 cells assessed as decrease in CDK4 level at 5 to 20 uM incubated for 48 hrs by Western blot analysis; assay type: cell-based; conditions: dose 5-20 µM; outline: as §4
[23] = Metabolic stability in simulated intestinal fluid at 37 degreeC at 1 mg/ml measured upto 1 hr by HPLC analysis; assay type: ADME; conditions: simulated gi fluid
Outline: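 Compound at 1 mg mL−1 was incubated in simulated intestinal fluid at 37 °C for up to 1 h. Remaining percentage was measured by HPLC on a C18 column (5 µm, 4.6 × 250 mm), eluting with 95% MeOH/5% H2O.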

[24] = Metabolic stability in simulated gastric fluid; assay type: ADME; conditions: simulated gi fluid
[25] = system: MCF7; assay: Induction of apoptosis in human MCF7 cells assessed as late apoptotic cells at 5 uM incubated for 36 hrs by Annexin V/PI staining based flow cytometry (reference value: 6.02 %); assay type: functional

## CN1CCN(/C=C/C(=O)/C=C/c2cccc(O[Si](C)(C)C(C)(C)C)c2)CC1
[1]
  IC50: 11.7 µM
[2]
  Activity: Active
[3]
  Activity: inactive
[4]
  Activity: inactive
[5]
  viability at 20 µM: 18.5%
[6]
  Activity: 3.58%
[7]
  viability at 10 µM: 86.9%
[8]
  Activity: 8.42%
[9]
  Stability: Stable
[10]
  IC50: 12.1 µM
[11]
  Stability: Unstable
[12]
  viability at 10 µM: 65.6%
[13]
  IC50: 10.1 µM
[14]
  Activity: 8.45%
[15]
  inhibition: Active
[16]
  Activity: 47.7%
[17]
  inhibition: Active
[18]
  Activity: Active
[19]
  Activity: Active
[20]
  IC50: 9.06 µM
[21]
  selectivity ratio: ~4.2
[22]
  inhibition: Active
[23]
  Stability: Stable
[24]
  Stability: Unstable
[25]
  Activity: 9.96%
